Compound activity deposited in PubChem BioAssay by several laboratories.
Neddyl block – inhibitors of human cullin neddylation | 0.58% of 360,000 active | P61081+Q13564 | calls only at 25 µM | TR-FRET cullin neddylation, biochemical; in the data active = inhibition above about 36%
NR2E3 ag-1 – activates human NR2E3 receptor | Q9Y5X4 | AID 602229 | inhibition of corepressor binding, % at 3.98 µM | CHO-S Gal4-NCOR/VP16-NR2E3 two-hybrid, luciferase | 0.35% of 360,000 active;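 active = inhibition above the mean of all tested compounds plus 3 SD, cut at about 70% in these data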;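 note: higher means lower luciferase signal from less NR2E3 corepressor binding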
Rev-erbA mod – modulates human Rev-erb alpha binding to DNA; P20393; Rev-erbα–FITC-DNA binding, fluorescence polarization, 90 min; activity, % at 10 µM; 0.79% of 370,000 active;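 active = activity above about 14%, limit read from the data; passing the limit was not always enough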
Target sequence (P20393 whole entry, looked up): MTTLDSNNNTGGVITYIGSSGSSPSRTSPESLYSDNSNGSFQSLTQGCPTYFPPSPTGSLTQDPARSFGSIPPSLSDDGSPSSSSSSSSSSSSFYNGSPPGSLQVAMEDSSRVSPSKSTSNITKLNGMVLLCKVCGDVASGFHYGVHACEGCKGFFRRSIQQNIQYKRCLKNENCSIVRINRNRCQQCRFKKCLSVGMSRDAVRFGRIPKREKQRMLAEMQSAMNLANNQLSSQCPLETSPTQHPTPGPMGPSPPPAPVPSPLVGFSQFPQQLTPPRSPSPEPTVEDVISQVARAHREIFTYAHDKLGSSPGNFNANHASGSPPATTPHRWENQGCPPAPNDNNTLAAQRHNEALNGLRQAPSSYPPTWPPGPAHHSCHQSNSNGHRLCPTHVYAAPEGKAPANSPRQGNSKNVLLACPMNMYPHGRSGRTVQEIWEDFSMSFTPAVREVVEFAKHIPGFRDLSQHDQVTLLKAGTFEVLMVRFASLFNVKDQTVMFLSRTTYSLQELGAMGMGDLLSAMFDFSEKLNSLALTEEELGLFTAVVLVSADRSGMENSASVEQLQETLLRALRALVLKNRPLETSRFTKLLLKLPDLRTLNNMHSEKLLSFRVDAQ
PG9 binder – small molecules binding HIV-1 gp120 antibody PG9; 0.43% of 360,000 active; TR-FRET gp120-PG9 antibody binding; inhibition, % at 6.7 µM; in the data active = inhibition above about 8.5%
NR2E3 ag-2 – activates human photoreceptor nuclear receptor NR2E3. Q9Y5X4. GST-NR2E3/biotin-RetCOR TR-FRET, 1536-well. 0.12% of 320,000 active. inhibition of corepressor binding, % at 4.78 µM. AID 2300;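 active = percent inhibition above the cutoff of mean plus 3 SD of all tested compounds, set per screening campaign, cut at about 20% in these data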
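System: GST-tagged NR2E3 plus biotinylated RetCOR corepressor; Buffer or medium: pH 7.5 Tris-based buffer; Probe or stimulus: RetCOR corepressor, biotinylated, 7 nM; Doses: compound at 4.8 µM, single dose; Schedule: 5 h incubation at 4 °C; Technique: time-resolved FRET; Evaluation: percent inhibition of TR-FRET ratio; Replication: one well per compound, singlicate testing.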
NR1D1 mod conf – Rev-erb alpha (human) modulation, hit confirmation | shares compounds with Rev-erbA mod | Rev-erb alpha FITC-DNA binding, fluorescence polarization, 90 min | activation, % at 25 µM | 61% of 3,000 active | AID 1259319;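 active = activation at or above a set limit, or at least 3 SD above the negative control mean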
RORg counter – affects RORgamma DNA binding in a Rev-erb alpha counter-screen | shares compounds with Rev-erbA mod | purified RORgamma protein-FITC-DNA binding, fluorescence polarization | IC50, µM | 8% of 910 active | AID 1259320;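 active = Compounds whose fitted half-maximal concentration for disrupting protein-DNA binding is below 10 micromolar; the record names Rev-erb in its text, so the target is in doubt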
Large screens that a line does not name were inactive (follow-up assays come after a bar, where shown). Hits are enriched below; roughly 2% of the tested compounds scored in any of these assays.

CCOc1cccc2sc(Nc3nc4ccc(NC(C)=O)cc4s3)nc12	Rev-erbA mod 49 | NR1D1 mod conf inactive
O=C(Cn1[nH]c(=O)c2ccccc2c1=O)NCC1COc2ccccc2O1 (stereo not given)	none
Cc1cc(C)nc(NC(=S)Nc2cccc(Cl)c2Cl)c1	Rev-erbA mod 63 | NR1D1 mod conf inactive
C=CCn1c(=O)c(C(=O)NCCc2ccc(Cl)cc2)c(O)c2cc(OC)c(OC)cc21	Rev-erbA mod 29 | NR1D1 mod conf inactive
Cc1ccc(NC(=O)C(Nc2ccccc2)c2ccccc2)cc1 (stereo not given)	none
COc1ccc2cc(C(=O)Nc3ccc(S(N)(=O)=O)cc3)sc(=O)c2c1OC	Rev-erbA mod 26.4 | NR1D1 mod conf 37.4 | RORg counter inactive
Cc1ccc(NC(=O)c2ccc(OCC3CCCO3)cc2)cc1Cl (stereo not given)	none (no result: NR2E3 ag-2)
COc1cc(/C=C/C(=O)OCC(=O)NCCc2ccccc2)cc(OC)c1OC	none
COc1ccc([C@H]2OC(=O)C[C@@H]2C(=O)N2CCCCC2)cc1OC	none (no result: Neddyl block, NR2E3 ag-1, PG9 binder, NR2E3 ag-2)
O=C(NCCc1ccc(Cl)cc1)c1ccc2nccnc2c1	Rev-erbA mod 14 | NR1D1 mod conf inactive
CCC(Oc1ccccc1)C(=O)Nc1cc(C(F)(F)F)ccc1N1CCOCC1 (stereo not given)	Rev-erbA mod 16.2 | NR1D1 mod conf inactive
CCCCc1c(-c2ccccc2OC)ncn1Cc1cc(F)cc(F)c1	none (no result: Neddyl block, NR2E3 ag-1, NR2E3 ag-2)
C=CCNC(=O)c1ccc(-c2nc(-c3ccc(Cl)c(Cl)c3)cs2)cc1	none
C=CCNC(=O)c1ccc(-c2nc(-c3ccc(Cl)cc3Cl)cs2)cc1	Rev-erbA mod 31.4 | NR1D1 mod conf 44.3 | RORg counter inactive
CC1CCN(C(=O)c2ccccc2SCC(=O)NCC2CCCCC2)CC1	none
CN1CCN(c2ccccc2NC(=O)c2ccc(-c3ccc(Br)cc3)o2)CC1	none (no result: Rev-erbA mod, PG9 binder)
CCOC(=O)c1c(NC(=O)CSc2nc3cc(Cl)ccc3s2)sc(C(C)=O)c1C	Rev-erbA mod 65.2 (no result: Neddyl block, NR2E3 ag-1) | NR1D1 mod conf inactive
Cc1cc(=O)oc2cc(NC(=O)c3c(Cl)cnn3C)ccc12	Rev-erbA mod 21 | NR1D1 mod conf inactive
CCOC(=O)c1c(NC(=O)CSc2nc3ccccc3s2)sc(C(C)=O)c1C	Rev-erbA mod 25.3 | NR1D1 mod conf 42.7 | RORg counter inactive
O=C(Nc1cccc(Br)c1)c1cc(S(=O)(=O)N2CCOCC2)cs1	Rev-erbA mod 30 | NR1D1 mod conf inactive
Cc1ccc(Cn2cc(COC(=O)N3CCCC3)nn2)cc1	none (no result: Neddyl block, NR2E3 ag-1, PG9 binder, NR2E3 ag-2)
CCSc1ncnc2c1oc1ccccc12	none
COC(=O)c1cc2c(c3c4ccccc4n(S(=O)(=O)c4ccc(OC)cc4)c13)C(=O)N(C)C2	none (no result: Neddyl block, NR2E3 ag-1, NR2E3 ag-2)
c1ccc(-c2nc(SCc3nc4ccccc4[nH]3)c3oc4ccccc4c3n2)cc1	Rev-erbA mod 46 (no result: NR2E3 ag-2) | NR1D1 mod conf 45 | RORg counter inactive
C[C@@H]1CN([C@H](C)CO)C(=O)c2cc(C#CC(C)(C)O)cnc2O[C@@H]1CN(C)C(=O)C1CC1	none (no result: NR2E3 ag-2)
O=C(COc1ccc(F)cc1Cl)Nc1nnc(-c2ccc(F)c(F)c2)o1	none (no result: Neddyl block, NR2E3 ag-1, PG9 binder, NR2E3 ag-2)
Cn1ccc2c(N3c4ccccc4CCc4ccccc43)cc3c(c21)C1CCC3C1 (stereo not given)	none (no result: NR2E3 ag-2)
CCOC(=O)c1c(NC(=S)NCCc2ccccc2)sc2c1CC(C(C)C)OC2 (stereo not given)	Rev-erbA mod 26.0 | NR1D1 mod conf 25.3
COc1ccc(Cl)cc1-c1cc(C(=O)Nc2ccc(F)cc2)[nH]n1	Rev-erbA mod 66.6 (no result: NR2E3 ag-2) | NR1D1 mod conf 48.0 | RORg counter inactive
O=c1[nH]c(=S)c2[nH]c(=S)n(-c3ccccc3)c2[nH]1	Rev-erbA mod 15 (no result: NR2E3 ag-2) | NR1D1 mod conf inactive
Cc1ccc(NC(=O)CN2C(=O)CCSc3ccccc32)cc1C	none (no result: Neddyl block, NR2E3 ag-1, PG9 binder, NR2E3 ag-2)
CCOC(=O)[C@]12CCC=C1N(Cc1ccco1)C(=O)[C@H](CC(=O)NCCc1ccccc1OC)C2	none (no result: NR2E3 ag-2)
Cc1cccc(C)c1NC(=O)CN(C)C(=O)CC1Sc2ccccc2NC1=O (stereo not given)	none
O=C(OCCN1C(=O)c2ccccc2C1=O)c1ccc(S(=O)(=O)N2CCCCCC2)cc1	none
N#Cc1ccccc1OCC(=O)N(Cc1nnc(-c2ccccc2Cl)o1)C1CC1	none
O=S(=O)(c1ccc(Cl)cc1)N1CCN(c2nc(-c3cccs3)nc3ccccc23)CC1	Rev-erbA mod 29.4 (no result: NR2E3 ag-2) | NR1D1 mod conf inactive
Cc1ccc(NC(=O)Cc2ccc(-c3ccccc3)cc2)nc1	none
C=CCN1C=CC(=CC=C(C#N)C#N)C=C1	Rev-erbA mod 32 | NR1D1 mod conf 22
Cc1ccc2nc(NCCNC(=O)c3ccccc3)c(C#N)cc2c1	none (not shown: Neddyl block)
CC(C)c1cc(C(C)C)c(S(=O)(=O)N2CCC(C(=O)NCC3COCCO3)CC2)c(C(C)C)c1 (stereo not given)	none (no result: Neddyl block, NR2E3 ag-1, PG9 binder, NR2E3 ag-2)
CCCC(=O)Nc1c(-c2ccccc2)[nH][nH]c1=O	none (no result: NR2E3 ag-2)
CCN(CC)S(=O)(=O)c1ccc(C(=O)OCCN2C(=O)c3cccc4c(N5CCOCC5)ccc(c34)C2=O)cc1	Rev-erbA mod 278.0 | NR1D1 mod conf 217.2 | RORg counter inactive
COCCn1c(=NC(=O)c2nc3ccccc3s2)sc2cc(S(C)(=O)=O)ccc21	Rev-erbA mod 88.8 | NR1D1 mod conf 63.5 | RORg counter inactive
O=c1oc(CCCO)cc2ccc(C#Cc3ccsc3)cc12	none
O=C(CN1CCCc2ccccc21)NCc1ccccc1F	none (no result: Neddyl block, NR2E3 ag-1, PG9 binder, NR2E3 ag-2)
CC(C)C[C@H]1COc2ccc(Cl)cc2S(=O)(=O)N1	none (no result: Neddyl block, NR2E3 ag-1, NR2E3 ag-2)
Cc1nc(SCC(=O)NCc2ccccc2)c2oc3ccccc3c2n1	Rev-erbA mod 44 | NR1D1 mod conf 189 | RORg counter inactive
Clc1ccc(-c2nnc3sc(-c4ccc(Br)o4)nn23)c(Cl)c1	none
Cc1cc(C)c(NC(=O)CSc2nc(COc3ccccc3)nc3ccccc23)c(C)c1	Rev-erbA mod 54.8 | NR1D1 mod conf 47.2 | RORg counter inactive
CCc1nnc(NC(=O)c2ccc(-c3cc(C(F)(F)F)ccc3Cl)o2)s1	none
CCCCCCCCN1C(=O)[C@H](CC(=O)NCCC(C)C)C[C@@]2(C(=O)OCC)CCCC=C12	none (no result: NR2E3 ag-2)
